# Results as given in ChEMBL document CHEMBL3407335, “SAR-guided development and characterization of a potent antitumor compound toward B-cell neoplasms with no detectable cytotoxicity toward healthy cells” (J Med Chem, 2015).
# Experiments:
# [1] = Cytotoxicity against human OCI-LY7 cells after 48 hrs by CellTitre-Blue assay; assay type: functional, cell-based; conditions: OCI-Ly7, 48 h
# How it was run: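 OCI-LY7 assays were run in IMDM + GlutaMAX with 25 mM HEPES, phenol red, 20% FBS and 1% PenStrep. […] Viability was read by CellTiter-Blue. IC50 came from at least two independent experiments, each with three replicates.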
# [2] = Cytotoxicity against mouse M210B4 cells after 48 hrs by CellTitre-Blue assay; assay type: cell-based; conditions: M210B4, 48 h
# How it was run: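 Murine bone marrow fibroblasts served as the non-malignant counter-screen. Compound was tested at six levels (0.1, 1, 5, 10, 50, 100 μM) for 48 h. Viability was read by CellTiter-Blue. IC50 came from at least two independent experiments with three replicates each.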
# [3] = Cytotoxicity against human U2940 cells after 48 hrs by CellTitre-Blue assay; assay type: functional, cell-based; conditions: U-2940, 48 h
# How it was run: (§1)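 Screening used phenol red-free RPMI 1640 + L-glutamine with 10% FBS and 1% PenStrep. Exposure was 48 h in triplicate, with CellTiter-Blue read-out. IC50 came from at least two independent experiments, each in triplicate.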
# [4] = Cytotoxicity against human MEC1 cells after 48 hrs by CellTitre-Blue assay; assay type: functional, cell-based; conditions: MEC1, 48 h; how it was run: as §1
# K562 [5] = assay: Cytotoxicity against human K562 cells after 24 hrs by MTT assay; assay type: functional, cell-based; conditions: K562, 24 h
# Jurkat [6] = assay: Cytotoxicity against human Jurkat cells after 24 hrs by MTT assay; assay type: functional, cell-based
# K562 [7] = assay: Cytotoxicity against human K562 cells assessed as reduction in cell viability at <1 uM after 48 hrs by CellTitre-Blue assay; assay type: functional
# How it was run: (§2)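 Cell lines were maintained in RPMI 1640 + GlutaMAX with 10% FBS and 1% penicillin/streptomycin at 37 °C under 5% CO2. For the assay, cells went into phenol red-free RPMI 1640 + L-glutamine with 10% FBS and 1% PenStrep. They were incubated in triplicate with increasing compound concentrations for 48 h. Viability was read by CellTiter-Blue, normalized to vehicle-only cells, and reported as mean plus SD.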
# [8] = Cytotoxicity against human SUDHL9 cells after 48 hrs by CellTitre-Blue assay; assay type: functional, cell-based; conditions: SUDHL9, 48 h
# How it was run: (§3)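 Cell lines in phenol red-free RPMI 1640 with L-glutamine, 10% FBS and 1% penicillin/streptomycin. Cells exposed in triplicate to increasing compound concentrations for 48 h at 37 °C. CellTiter-Blue read-out, normalized to vehicle-only cells. IC50 from two independent experiments.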
# [9] = Cytotoxicity against human HL60 cells after 48 hrs by CellTitre-Blue assay; assay type: functional, cell-based; conditions: HL-60, 48 h; how it was run: as §3
# Jurkat [10] = assay: Cytotoxicity against human Jurkat cells assessed as reduction in cell viability at <1 uM after 48 hrs by CellTitre-Blue assay; assay type: functional; how it was run: as §2
# PBMC [11] = assay: Cytotoxicity against patient PBMC after 48 hrs by CellTitre-Blue assay; assay type: cell-based; conditions: Homo sapiens
# How it was run: (§4)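 Cryopreserved PBMC (CLL patients N = 15; healthy donors N = 4) thawed and cultured overnight in phenol red-free RPMI 1640 with L-glutamine and 20% FBS. Suspension culture at 300 000 cells per well with increasing compound concentrations for 48 h, in triplicate. CellTiter-Blue viability normalized to vehicle; IC50 fitted from the mean values of all samples.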
# CCRF-CEM [12] = assay: Cytotoxicity against human CCRF-CEM cells assessed as reduction in cell viability at <1 uM after 48 hrs by CellTitre-Blue assay; assay type: functional; how it was run: as §2
# PBMC [13] = assay: Cytotoxicity against healthy human PBMC after 48 hrs by CellTitre-Blue assay; assay type: cell-based; how it was run: as §4
# [14] = Cytotoxicity against human SU-DHL6 cells after 48 hrs by CellTitre-Blue assay; assay type: functional, cell-based; conditions: SU-DHL-6, 48 h; how it was run: as §3
# Jurkat [15] = assay: Cytotoxicity against human Jurkat cells after 48 hrs by CellTitre-Blue assay; assay type: functional, cell-based; how it was run: as §3
# CCRF-CEM [16] = assay: Cytotoxicity against human CCRF-CEM cells after 48 hrs by CellTitre-Blue assay; assay type: functional, cell-based; how it was run: as §3
# PBMC [17] = assay: Cytotoxicity against patient PBMC after 48 hrs by CellTitre-Blue assay in presenc of mouse M210B4 cells; assay type: cell-based; conditions: Homo sapiens
# How it was run: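 M2-10B4 mouse fibroblasts were seeded and left overnight to form a confluent layer. Medium was then replaced by 3 million PBMC from CLL patients (N = 9), which had been thawed and held overnight, in RPMI with 20% FBS. Cocultures were exposed to increasing compound concentrations for 48 h, in triplicate. CellTiter-Blue viability normalized to vehicle; IC50 from mean values of all samples.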
# [18] = Cytotoxicity against human HL60 cells assessed as reduction in cell viability at <1 uM after 48 hrs by CellTitre-Blue assay; assay type: functional, HL-60; how it was run: as §2
Compound,IC50 [1] [nM],IC50 [2] [nM],IC50 [3] [nM],IC50 [4] [nM],other results
CCCOc1ccccc1C(=O)/C=C/c1ccc2ccccc2c1,100,> 100000,5300,130,–
CCOc1ccccc1C(=O)/C=C/c1ccc2sccc2c1,340,21000,9100,340,–
CCOc1ccc(C(=O)/C=C/c2cc3ccccc3[nH]2)cc1,25000,–,–,> 100000,–
CC(C)Oc1ccccc1C(=O)/C=C/c1ccc2ccccc2c1,150,> 100000,11000,1200,–
CCOc1ccccc1C(=O)/C=C/c1cccc2ccccc12,1500,17000,7400,1900,–
CCOc1ccccc1C(=O)/C=C/c1cc2ccccc2c2ccccc12,680,> 100000,40000,1600,–
CCOc1ccccc1C(=O)/C=C/c1ccc2c(c1)OCO2,130,> 100000,9500,1100,–
C=Cc1cccc(/C=C/C(=O)c2ccccc2OCC)c1,500,> 100000,2500,200,–
CCOc1ccccc1C(=O)/C=C/c1ccc2ccccc2c1,60,7800,2400,60,IC50 (K562 [5]): 40000 nM; IC50 (Jurkat [6]): 21000 nM
COc1ccccc1C(=O)/C=C/c1ccc2ccccc2c1,460,42000,4100,430,–
CCOc1cccc(C(=O)/C=C/c2ccc3ccccc3c2)c1,1800,–,16000,2900,–
CCOc1ccccc1C(=O)/C=C/c1ccc2cc(OC)ccc2c1,1000,> 100000,25000,7200,–
CCOc1ccc(C(=O)/C=C/c2csc3ccccc23)cc1,4800,–,15000,7500,–
Cc1ccccc1C(=O)/C=C/c1ccc2ccccc2c1,4900,72000,10000,6400,–
CCOc1cccc(C(=O)/C=C/c2cc3ccccc3[nH]2)c1,4800,–,–,3300,–
CCOc1ccccc1C(=O)/C=C/c1c2ccccc2cc2ccccc12,> 100000,–,> 100000,> 100000,–
CCOc1ccccc1C(=O)/C=C/c1csc2ccccc12,100,8200,860,170,–
CCCCOc1ccccc1C(=O)/C=C/c1ccc2ccccc2c1,120,> 100000,5300,700,–
CCOc1ccccc1C(=O)/C=C/c1cc2ccccc2[nH]1,52,19000,2900,22,Activity (K562 [7]): 60%; IC50 [8]: 31 nM; IC50 [9]: 16 nM; Activity (Jurkat [10]): <30%; IC50 (PBMC [11]): 1200 nM; Activity (CCRF-CEM [12]): <30%; IC50 (PBMC [13]): 14000 nM; IC50 [14]: 56 nM; IC50 (Jurkat [15]): 38 nM; IC50 (CCRF-CEM [16]): 32 nM; IC50 (PBMC [17]): 680 nM; Activity [18]: <30%
Nc1nc(F)nc2c1ncn2[C@@H]1O[C@H](CO)[C@@H](O)[C@@H]1O [FLUDARABINE],–,–,–,–,IC50 (PBMC [11]): 1900 nM; IC50 (PBMC [13]): 14000 nM; IC50 (PBMC [17]): 10000 nM
CCOc1cccc(C(=O)/C=C/c2csc3ccccc23)c1,1700,–,7600,2200,–
